Measurements of several laboratories.
Protocols differ between the studies behind these lines.
OPRM1: Mu-type opioid receptor (OPRM1, Homo sapiens, UniProt P35372)
GRK4: G protein-coupled receptor kinase 4 (GRK4, Homo sapiens, UniProt P32298)

CCN1/C(=C/C(C)=O)Sc2ccc(F)cc21  inhibition (OPRM1; ligand displacement; radioligand; 10 µM): 0.11%
Cc1cc(S(=O)(=O)N[C@H]2CC[C@H](CN3CCN(c4ccc(C5CCC(=O)NC5=O)cc4F)CC3)CC2)ccc1Nc1ncc(C(F)(F)F)c(N2CCC[C@](C)(O)C2)n1 (stereo partly shown)  remaining binding (GRK4; binding; competition with immobilised ligand; 1 µM): 89%
CCCCC(=O)Nc1ccc(-c2ccc3ncn(CCC)c(=O)c3c2)cn1  remaining binding (Ephrin type-A receptor 6 (EPHA6, Homo sapiens, UniProt Q9UF33); binding; competition with immobilised ligand; 0.5 µM): 100%
Cc1cc(O)c(-c2ccc([C@@H](C)CN(C)C)cc2)c2c1[nH]c(=O)c1sccc12  inhibition (SRSF protein kinase 1 (SRPK1, Homo sapiens, UniProt Q96SB4); enzyme activity; inhibitor; 0.1 µM): 1.88%
C[C@]1(O)CCCN(c2nc(Nc3ccc(S(=O)(=O)N[C@H]4CC[C@H](CN5CCN(c6ccc(C7CCC(=O)NC7=O)cc6F)CC5)CC4)cc3Cl)ncc2C(F)(F)F)C1 (stereo partly shown)  remaining binding (GRK4; binding; competition with immobilised ligand; 1 µM): 93%
C1=C/COCc2cc(ccc2OCCN2CCCC2)Nc2nccc(n2)-c2cccc(c2)COC/1  remaining binding (eIF-2-alpha kinase GCN2 (EIF2AK4, Homo sapiens, UniProt Q9P2K8, S808G); binding; 0.1 µM): 9.6%
NC/C(=C\F)COc1cccc(Cn2c(=S)[nH]c(=O)c3[nH]cnc32)c1  inhibition (OPRM1; ligand displacement; radioligand; 10 µM): < 50%
COc1ccc2oc(-c3ccc4nc(N)oc4c3)c/c(=N\c3ccccc3NC(=O)CCN)c2c1  remaining binding (Protein kinase C alpha type (PRKCA, Homo sapiens, UniProt P17252); binding; 1 µM): 100%
Cc1cc(F)cc2c(CCC(=O)N[C@@H]3C(=O)NC[C@H]3O)c(-c3ccc(F)cc3)[nH]c12  inhibition (OPRM1; cell-free assay; 10 µM): 5%
C#Cc1cc(-c2cc(Nc3nc(N[C@@H](C)c4ccc(F)cn4)ncc3Cl)n[nH]2)ccc1C=O  inhibition (cGMP-dependent protein kinase 1 (PRKG1, Homo sapiens, UniProt Q13976); enzyme activity; inhibitor; 0.2 µM): 3.89%
